Consider 7 molecules from ChEMBL document CHEMBL1137577, “Inhibitors of the interaction of a thyroid hormone receptor and coactivators: preliminary structure-activity relationships” (J Med Chem, 2007).

Values after ≈ are worked out from the molar mass of the structure shown. A value given as a limit tells only on which side of the number the result lay.

Data set [1] deals with U2OS. Nature of the data set: Cytotoxicity against human U2OS cells after 48 hrs by MTS assay. It counts as functional. The note with it: Homo sapiens, U2OS, 48 h; read-out: LD50 (the source's name).
The nature of data set [2]: physchem. The settings on record: PBS.
Data set [3] can be described thus: Permeability across artificial membrane at pH 7.4 by PAMPA assay. (PAMPA measures passive passage across an artificial lipid membrane.)
For data set [4], the system named is ARO. Nature of the data set: Cytotoxicity against human ARO cells after 48 hrs by MTS assay. The settings on record: Homo sapiens, ARO, 48 h; read-out: LD50 (the source's name). It counts as functional. A general note: Tetrazolium assays rely on reduction of a dye to a coloured formazan, in cell work by metabolically active cells.
Data set [5] addresses T1, Thyroid hormone receptor alpha (Homo sapiens, UniProt P10827).
T1 sequence (P10827 whole entry): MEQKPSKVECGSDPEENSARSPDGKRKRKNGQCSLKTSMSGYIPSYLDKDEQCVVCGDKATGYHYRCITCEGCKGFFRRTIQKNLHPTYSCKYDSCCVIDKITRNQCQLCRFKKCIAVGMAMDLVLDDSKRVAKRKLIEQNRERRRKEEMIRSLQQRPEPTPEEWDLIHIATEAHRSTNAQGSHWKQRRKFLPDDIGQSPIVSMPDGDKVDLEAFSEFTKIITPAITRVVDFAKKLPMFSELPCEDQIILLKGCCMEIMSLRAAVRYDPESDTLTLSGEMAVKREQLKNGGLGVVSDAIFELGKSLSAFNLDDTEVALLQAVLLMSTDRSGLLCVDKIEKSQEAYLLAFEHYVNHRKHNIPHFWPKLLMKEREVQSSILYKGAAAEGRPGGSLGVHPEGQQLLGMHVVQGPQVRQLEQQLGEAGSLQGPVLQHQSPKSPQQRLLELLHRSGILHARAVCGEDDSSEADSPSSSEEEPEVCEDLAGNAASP
Nature of the data set: Displacement of labeled SRC2-2 from human TRalpha by FP assay.

Data set [6] deals with T2, Thyroid hormone receptor beta (Homo sapiens, UniProt P10828).
T2 sequence (P10828 whole entry): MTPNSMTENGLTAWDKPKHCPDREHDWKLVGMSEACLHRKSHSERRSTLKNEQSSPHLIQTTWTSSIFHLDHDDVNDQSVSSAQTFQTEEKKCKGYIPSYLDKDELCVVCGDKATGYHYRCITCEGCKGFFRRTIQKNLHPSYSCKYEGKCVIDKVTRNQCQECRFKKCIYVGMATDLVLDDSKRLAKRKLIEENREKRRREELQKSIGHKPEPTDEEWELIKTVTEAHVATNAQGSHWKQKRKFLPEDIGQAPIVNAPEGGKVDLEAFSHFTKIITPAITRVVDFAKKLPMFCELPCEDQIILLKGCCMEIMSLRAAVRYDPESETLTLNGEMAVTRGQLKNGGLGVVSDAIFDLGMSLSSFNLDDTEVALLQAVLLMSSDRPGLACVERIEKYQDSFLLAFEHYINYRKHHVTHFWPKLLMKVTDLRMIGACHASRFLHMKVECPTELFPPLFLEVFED
Description: Displacement of labeled SRC2-2 from human TRbeta expressed in BL21 (DE3) cells FP assay. Format: cell-based. The method, boiled down: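 Competitive fluorescence polarization. Assay liquid was PBS containing 5% DMSO. For TRβ, hTRβ1 LBD (His6, T209-D461) was expressed in BL21 (DE3).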

As a reminder, the solubility is the dissolved amount per volume that the medium holds. A high value points to much dissolved substance. In general, Papp refers to the rate of passage across a membrane or cell layer, normalised by area and donor concentration. For orientation: IC50 means the concentration needed to halve the response being measured. On to `C#CC(=O)Nc1ccc(CCCCCC)cc1`, for which the CC50 in data set [1] stood at 17.1 µM; in data set [4] it was 8 µM. In addition, in data set [2], the concentration in solution (solubility) was 60 µM (≈ 13.8 µg/mL). The molecule further had an apparent permeability coefficient (Papp) in data set [3] of 621 ×10⁻⁶ cm/s. Besides, the values for the IC50 in data set [5] and in data set [6] were 68.9 µM and 35.1 µM, respectively.

In the case of `CCCCCCc1ccc(C(=O)CCCBr)cc1`, the figures for the CC50 in data set [1] and in data set [4] were 25.3 µM and 28.7 µM, respectively. In addition, the solubility in data set [2] stood at 26 µM (≈ 8.09 µg/mL). This molecule yielded a Papp in data set [3] of 58 ×10⁻⁶ cm/s. For the same molecule, the 50% inhibitory concentration (IC50) in data set [5] and in data set [6] was over 100 µM in each case.

Take `C#CC(=O)Oc1ccc(CCCCCC)cc1`: the CC50 in data set [1] came out at 13.9 µM; in data set [4], 7.9 µM. In data set [2], this molecule yielded a solubility of 18 µM (≈ 4.15 µg/mL). The Papp in data set [3] was 21 ×10⁻⁶ cm/s. In addition, the IC50 stood at 16.7 µM in data set [5] and 6.2 µM in data set [6].

In the case of `CCCCCCc1ccc(C(=O)C2CO2)cc1` (configuration not stated), the CC50 in data set [1] was 58 µM; in data set [4] it was over 200 µM. This molecule yielded a solubility in data set [2] of 204 µM (≈ 47.4 µg/mL). The permeability in data set [3] was 1117 10^-6 cm/s. Further, the IC50 came to 47.7 µM in data set [5] and 23.1 µM in data set [6].

Consider `CCCCCCc1ccc(NC(=O)C=C(C)C)cc1`, for which the CC50 in data set [1] and in data set [4] was over 200 µM throughout. This molecule displayed a solubility in data set [2] of 37 µM (≈ 9.6 µg/mL). The Papp in data set [3] worked out at 98 ×10⁻⁶ cm/s. The IC50 in data set [5] and in data set [6] was over 100 µM throughout.

As for `C=CC(=O)Nc1ccc(CCCCCC)cc1`, the CC50 in data set [1] is 66.5 µM; in data set [4] it was 113 µM. In data set [2], this molecule showed a solubility of 47 µM (≈ 10.9 µg/mL). The Papp in data set [3] is 833 ×10⁻⁶ cm/s. For the same molecule, the half-inhibitory concentration (IC50) came out at 21.6 µM in data set [5] and 17.9 µM in data set [6].

As for `C/C=C/C(=O)Nc1ccc(CCCCCC)cc1`, the CC50 in data set [1] and in data set [4] was over 200 µM in each case. In addition, the solubility in data set [2] stood at 42 µM (≈ 10.3 µg/mL). The same molecule had an apparent permeability (Papp) in data set [3] of 432 ×10⁻⁶ cm/s. In addition, the IC50 in data set [5] and in data set [6] was over 100 µM in each case.
